Results on one protein are retold here after ChEMBL document CHEMBL3813641, “Prediction and verification of novel peptide targets of protein tyrosine phosphatase 1B” (Bioorg Med Chem, 2016).

Substrate in data set [1]: NCCCC[C@H](NC(=O)[C@H](CCCCN)NC(=O)[C@@H]1CCCN1C(=O)[C@H](Cc1ccc(O)cc1)NC(=O)[C@H]1CCCN1C(=O)[C@H](CCCCN)NC(=O)[C@H](CCCCN)NC(=O)[C@H](CCCCN)NC(=O)[C@@H](N)CCCCN)C(=O)O
Description: Ratio of Kcat to Km for recombinant human N-terminal His-tagged PTP1B (1 to 321 residues) expressed in Escherichia coli BL21(DE3) cells.

Substrate in data set [2]: CC[C@H](C)[C@H](N)C(=O)N[C@@H](CCC(=O)O)C(=O)N[C@@H](CC(=O)O)C(=O)N1CCC[C@H]1C(=O)N1CCC[C@@H]1C(=O)N[C@@H](Cc1ccc(O)cc1)C(=O)N1CCC[C@@H]1C(=O)N[C@@H](Cc1ccc(O)cc1)C(=O)NCC(=O)N[C@@H](CC(N)=O)C(=O)N[C@@H](CC(=O)O)C(=O)N[C@@H](CO)C(=O)N[C@@H](CC(=O)O)C(=O)O
Description: (§1) Substrate activity at recombinant human N-terminal His-tagged PTP1B (1 to 321 residues) expressed in Escherichia coli BL21(DE3) cells assessed as inorganic phosphate release after 30 mins by spectrophotometric method. The method, boiled down: (§2)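 Synthetic phosphotyrosine peptides (N-acetylated, C-terminal amide, HPLC-purified) were incubated in vitro with purified PTP1B, and the released inorganic phosphate was detected with the EnzChek phosphate assay kit.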

Substrate in data set [3]: CC(C)[C@H](NC(=O)[C@H](CC(=O)O)NC(=O)[C@H](CCC(=O)O)NC(=O)[C@H](CC(N)=O)NC(=O)[C@@H](N)CC(=O)O)C(=O)N1CCC[C@@H]1C(=O)N[C@@H](Cc1ccc(O)cc1)C(=O)N[C@H](C(=O)N[C@@H](Cc1ccccc1)C(=O)N[C@@H](CCCCN)C(=O)N[C@H](C(=O)N1CCC[C@H]1C(=O)O)[C@@H](C)O)[C@@H](C)O
The description is as §1. The method, boiled down: as §2

Substrate in data set [4]: CC(C)C[C@@H](N)C(=O)NCC(=O)N[C@@H](CO)C(=O)N[C@@H](CCCNC(=N)N)C(=O)N[C@@H](C)C(=O)N1CCC[C@@H]1C(=O)N[C@H](Cc1ccc(O)cc1)C(=O)N1CCC[C@H]1C(=O)N[C@@H](Cc1cnc[nH]1)C(=O)N[C@H](Cc1ccccc1)C(=O)N[C@H](CS)C(=O)N[C@H](C)C(=O)O
The data set is described as §1. The method, boiled down:
as §2

Substrate in data set [5]: CC[C@H](C)[C@H](NC(=O)[C@H](CC(=O)O)NC(=O)[C@H](CCC(=O)O)NC(=O)[C@H](CCC(=O)O)NC(=O)[C@@H](N)CCC(=O)O)C(=O)N1CCC[C@@H]1C(=O)N[C@@H](Cc1ccc(O)cc1)C(=O)N[C@@H](CCC(=O)O)C(=O)N[C@H](C(=O)N[C@@H](CC(C)C)C(=O)N1CCC[C@H]1C(=O)N[C@@H](CC(=O)O)C(=O)O)C(C)C
The data set is described as §1. The method, boiled down:
as §2

Substrate in data set [6]: CC[C@H](C)[C@H](NC(=O)[C@@H]1CCCN1C(=O)[C@H](CCC(=O)O)NC(=O)[C@H](C)NC(=O)[C@H](Cc1ccc(O)cc1)NC(=O)[C@H]1CCCN1C(=O)[C@H](CC(N)=O)NC(=O)[C@H](CC(=O)O)NC(=O)[C@H](CO)NC(=O)[C@@H]1CCCN1C(=O)[C@@H](N)CC(=O)O)C(=O)N[C@@H](CC(=O)O)C(=O)O
The description is as §1. A digest of the protocol:
as §2

Substrate in data set [7]: C[C@@H](O)[C@H](NC(=O)[C@@H](N)CO)C(=O)N[C@@H](CCC(=O)O)C(=O)N1CCC[C@H]1C(=O)N[C@@H](CCC(N)=O)C(=O)N1CCC[C@@H]1C(=O)N[C@@H](Cc1ccc(O)cc1)C(=O)N[C@@H](CCC(N)=O)C(=O)N1CCC[C@H]1C(=O)NCC(=O)N[C@@H](CCC(=O)O)C(=O)N[C@@H](CC(N)=O)C(=O)O
The data set is described as §1. The method, boiled down:
as §2

Substrate in data set [8]: NCCCC[C@H](NC(=O)[C@H](CCCCN)NC(=O)[C@@H]1CCCN1C(=O)[C@H](Cc1ccc(O)cc1)NC(=O)[C@H]1CCCN1C(=O)[C@H](CCCCN)NC(=O)[C@H](CCCCN)NC(=O)[C@H](CCCCN)NC(=O)[C@@H](N)CCCCN)C(=O)O
The description is as §1. The method, boiled down:
as §2

Substrate in data set [9]: CC[C@H](C)[C@H](NC(=O)[C@@H]1CCCN1C(=O)[C@H](CO)NC(=O)[C@H](CCCCN)NC(=O)[C@H](Cc1ccc(O)cc1)NC(=O)[C@H]1CCCN1C(=O)[C@@H](NC(=O)[C@@H]1CCCN1C(=O)[C@H](CC(N)=O)NC(=O)[C@H](CCC(=O)O)NC(=O)[C@@H](N)CCC(N)=O)[C@@H](C)CC)C(=O)N[C@@H](CC(N)=O)C(=O)O
Described as §1. A digest of the protocol:
as §2

Substrate in data set [10]: CC(C)[C@H](NC(=O)[C@@H](CCCCN)NC(=O)[C@@H](Cc1ccc(O)cc1)NC(=O)[C@H]1CCCN1C(=O)[C@H](Cc1ccc(O)cc1)NC(=O)[C@H]1CCCN1C(=O)[C@H](CCC(=O)O)NC(=O)[C@H](N)CCCCN)C(=O)N[C@H](CCCCN)C(=O)O
Briefly: Substrate activity at PTP1B (unknown origin). The conditions noted are these: Homo sapiens. The method, boiled down: as §2

B1: Tyrosine-protein phosphatase non-receptor type 1 (Homo sapiens), P18031 (protein)
chain: MEMEKEFEQIDKSGSWAAIYQDIRHEASDFPCRVAKLPKNKNRNRYRDVSPFDHSRIKLHQEDNDYINASLIKMEEAQRSYILTQGPLPNTCGHFWEMVWEQKSRGVVMLNRVMEKGSLKCAQYWPQKEEKEMIFEDTNLKLTLISEDIKSYYTVRQLELENLTTQETREILHFHYTTWPDFGVPESPASFLNFLFKVRESGSLSPEHGPVVVHCSAGIGRSGTFCLADTCLLLMDKRKDPSSVDIKKVLLEMRKFRMGLIQTADQLRFSYLAVIEGAKFIMGDSSVQDQWKELSHEDLEPPPEHIPPPPRPPKRILEPHNGKCREFFPNHQWVKEETQEDKDCPIKEEKGSPLNAAPYGIESMSQDTEVRSRVVGGSLRGAQAASPAKGEPSLPEKDEDHALSYWKPFLVNMCVATVLTAGAYLCYRFLFNSNT
B1: the kcat/Km entry in [1] was “Not Active”. In addition, the Km in [2] was 20.1 µM; in [3], 17.1 µM; in data set [4], above 300 µM; in data set [5], 14.7 µM; in data set [6], 28.5 µM; in data set [7] it was 29.1 µM. Also, the Km entry in data set [8] is “Not Active”; in data set [9], 21.7 µM; in [10], 12.7 µM.

The term Km denotes the substrate concentration at which the rate is half of its maximum.
